Results as given in ChEMBL document CHEMBL1157630, “A class of novel Schiff's bases: Synthesis, therapeutic action for chronic pain, anti-inflammation and 3D QSAR analysis” (2010).

Key:
Assay type in all cases: functional
Mus musculus [1] = assay: Analgesic activity in ICR mouse assessed as increase in pain threshold variation at 20 umol/kg, po administered as single dose measured after 120 mins by tail flick test
Method in brief: (§1)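 Tail-flick test in mice housed 12/12 h light/dark at 21 ± 2 °C for one day. A single oral dose of 20 µmol/kg was given in 0.2 ml normal saline; vehicle controls got saline alone. Basal threshold was measured four times, then every 30 min to 180 min, with a 10 s cut-off. PTV = (post − basal)/basal. n = 12, mean ± SD%, one-way ANOVA.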

Mus musculus [2] = assay: Analgesic activity in ICR mouse assessed as increase in pain threshold variation at 20 umol/kg, po administered as single dose measured after 30 mins by tail flick test; method in brief: as §1
Mus musculus [3] = assay: Analgesic activity in ICR mouse assessed as increase in pain threshold variation at 20 umol/kg, po administered as single dose measured after 90 mins by tail flick test; method in brief: as §1
Mus musculus [4] = assay: Analgesic activity in ICR mouse assessed as increase in pain threshold variation at 20 umol/kg, po administered as single dose measured after 150 mins by tail flick test; method in brief: as §1
Mus musculus [5] = assay: Antiinflammatory activity in ICR mouse assessed as inhibition of xylene-induced ear edema at 5 umol/kg, po
Method in brief: (§2)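 Male ICR mice (20 ± 2 g), 12 per group, were dosed orally: test agents as suspensions in normal saline, aspirin in CMC. After 30 min, 0.03 ml xylene was applied to both surfaces of the right ear, with the left ear as control. After 2 h the mice were killed, 8 mm ear discs were weighed, and edema was taken as right minus left weight.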

Mus musculus [6] = assay: Analgesic activity in ICR mouse assessed as increase in pain threshold variation at 20 umol/kg, po administered as single dose measured after 60 mins by tail flick test; method in brief: as §1
Mus musculus [7] = assay: Antiinflammatory activity in ICR mouse assessed as inhibition of xylene-induced ear edema at 10 umol/kg, po; method in brief: as §2
Mus musculus [8] = assay: Analgesic activity in ICR mouse assessed as increase in pain threshold variation at 20 umol/kg, po administered as single dose measured after 180 mins by tail flick test; method in brief: as §1
Mus musculus [9] = assay: Antiinflammatory activity in ICR mouse assessed as inhibition of xylene-induced ear edema at 20 umol/kg, po; method in brief: as §2
Mus musculus [10] = assay: Analgesic activity in ICR mouse assessed as increase in pain threshold variation at 165 umol/kg, po administered as single dose measured after 30 mins by tail flick test
Mus musculus [11] = assay: Antiinflammatory activity in ICR mouse assessed as inhibition of xylene-induced ear edema at 165 umol/kg, po; method in brief: as §2
Mus musculus [12] = assay: Analgesic activity in ICR mouse assessed as increase in pain threshold variation at 165 umol/kg, po administered as single dose measured after 120 mins by tail flick test
Mus musculus [13] = assay: Analgesic activity in ICR mouse assessed as increase in pain threshold variation at 165 umol/kg, po administered as single dose measured after 90 mins by tail flick test
Mus musculus [14] = assay: Analgesic activity in ICR mouse assessed as increase in pain threshold variation at 165 umol/kg, po administered as single dose measured after 60 mins by tail flick test
Mus musculus [15] = assay: Analgesic activity in ICR mouse assessed as increase in pain threshold variation at 165 umol/kg, po administered as single dose measured after 180 mins by tail flick test
Mus musculus [16] = assay: Analgesic activity in ICR mouse assessed as increase in pain threshold variation at 165 umol/kg, po administered as single dose measured after 150 mins by tail flick test
Mus musculus [17] = assay: Analgesic activity in ICR mouse assessed as increase in pain threshold variation at 20 umol/kg, ip administered as single dose measured after 120 mins by tail flick test
Method in brief: (§3)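 Mice were housed on a 12/12 light/dark cycle at 21 ± 2 °C for one day before use. Each got a single intraperitoneal dose of 20 µmol/kg in normal saline; vehicle controls got […]. Tail-flick basal threshold was read four times, then every 30 min to 180 min with a 10 s cut-off. PTV = (post-dose threshold − basal)/basal. n = 12, mean ± SD, one-way ANOVA.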

Mus musculus [18] = assay: Analgesic activity in ICR mouse assessed as increase in pain threshold variation at 20 umol/kg, ip administered as single dose measured after 30 mins by tail flick test; method in brief: as §3
Mus musculus [19] = assay: Analgesic activity in ICR mouse assessed as increase in pain threshold variation at 20 umol/kg, ip administered as single dose measured after 90 mins by tail flick test; method in brief: as §3
Mus musculus [20] = assay: Analgesic activity in ICR mouse assessed as increase in pain threshold variation at 20 umol/kg, ip administered as single dose measured after 150 mins by tail flick test; method in brief: as §3
Mus musculus [21] = assay: Analgesic activity in ICR mouse assessed as increase in pain threshold variation at 20 umol/kg, ip administered as single dose measured after 180 mins by tail flick test; method in brief: as §3
Mus musculus [22] = assay: Analgesic activity in ICR mouse assessed as increase in pain threshold variation at 20 umol/kg, ip administered as single dose measured after 60 mins by tail flick test; method in brief: as §3

Row | Structure (SMILES) | Activity (Mus musculus [1]) | Activity (Mus musculus [2]) | Activity (Mus musculus [3]) | Activity (Mus musculus [4]) | Activity (Mus musculus [6]) | Activity (Mus musculus [8]) | inhibition in vivo at 20 µmol/kg (Mus musculus [9]) | other results
1 | COC(=O)[C@H](Cc1ccccc1)/N=C/C=C/N[C@@H](Cc1ccccc1)C(=O)OC | 40.67% | 28.22% | 35.82% | 35.33% | 28.92% | 30.66% | 36.8% | inhibition in vivo at 5 µmol/kg (Mus musculus [5]): 12.9%; inhibition in vivo at 10 µmol/kg (Mus musculus [7]): 25.4%
2 | COC(=O)[C@H](COCc1ccccc1)/N=C/C=C/N[C@@H](COCc1ccccc1)C(=O)OC | 37.48% | 32.18% | 36.24% | 34.17% | 34.87% | 33.33% | 55% | 
3 | COC(CC(OC)OC)OC | 11.93% | 6.22% | 12.15% | 11.8% | 11.84% | 11.89% |  | 
4 | CC(=O)Oc1ccccc1C(=O)O [ASPIRIN] |  |  |  |  |  |  |  | Activity (Mus musculus [10]): 12.88%; inhibition in vivo at 165 µmol/kg (Mus musculus [11]): 65.1%; Activity (Mus musculus [12]): 16.46%; Activity (Mus musculus [13]): 19.79%; Activity (Mus musculus [14]): 18.69%; Activity (Mus musculus [15]): 14.65%; Activity (Mus musculus [16]): 14.59%
5 | CN1CC[C@]23c4c5ccc(O)c4O[C@H]2[C@@H](O)C=C[C@H]3[C@H]1C5 [MORPHINE] |  |  |  |  |  |  |  | Activity (Mus musculus [17]): 64.9%; Activity (Mus musculus [18]): 147%; Activity (Mus musculus [19]): 122.7%; Activity (Mus musculus [20]): 36.7%; Activity (Mus musculus [21]): 32.9%; Activity (Mus musculus [22]): 177.6%
